Data published in ChEMBL document CHEMBL1157615, “N-methyl phenylalanine-rich peptides as highly versatile blood-brain barrier shuttles” (J Med Chem, 2010).
Numbered stars: 1 amine (or outer) side, 2 acyl side, 3 side chain; on linkers, the order of the positions; unused ones are H or OH. Square brackets hold non-standard residues; d marks the D form. Peptide text beside a SMILES is read from it. * marks the point of attachment. ξ: configuration not given here. 2Nal = N[C@@H](Cc1ccc2ccccc2c1)C(=O)O; NMeF = CN[C@@H](Cc1ccccc1)C(=O)O; ξNip = O=C(C1CCCN([*:1])C1)[*:2]; X1 = NCC(=O)CCC(=O)*; GABA = NCCCC(=O)O

Key:
[1] = Permeability across artificial membrane assessed as compound transport at 200 uM after 4 hrs by PAMPA using HPLC/MS method; assay type: ADME
Summary of the method: (§1)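 PAMPA with porcine polar brain lipid extract (20 mg/mL in dodecane) on the filter; 200 μM compound in water with 20% 1-propanol cosolvent in donor, water in acceptor; 4 h at room temperature, saturated humidity, orbital shaking 100 rpm. Donor and acceptor quantified by HPLC-MS against external calibration curves. Pe and % transport from acceptor versus initial donor concentration; retention from mass balance.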

[2] = Permeability across artificial membrane assessed as membrane retention at 200 uM by PAMPA using HPLC/MS method; assay type: ADME; summary of the method: as §1
[3] = Effective permeability across artificial membrane at 200 uM by PAMPA using HPLC/MS method; assay type: ADME; details: read-out: permeability; summary of the method: as §1
[4] = Apparent permeability in BBMEC; assay type: ADME, Bos taurus; details: cattle
[5] = Apparent permeability in BBMEC assessed as compound transport after 2 hrs; assay type: ADME, Bos taurus; details: cattle
[6] = Apparent permeability in BBMEC assessed as membrane retention; assay type: ADME, cell membranes, Bos taurus; details: cattle

Activity [1]	Activity [2]	Papp at 200 µM [3]	Papp [4]	Activity [5]	Activity [6]	Compound
0%	0%	–	–	–	–	CC(=O)N1CCC[C@H]1C(=O)N1CCC[C@H]1C(=O)N1CCC[C@H]1C(=O)N1CCC[C@H]1C(N)=O (Ac-PPPP-NH2)
0%	0%	–	–	–	–	CC(=O)N1CCC[C@H]1C(=O)N1CCC[C@H]1C(=O)N1CCC[C@H]1C(=O)N1CCC[C@H]1C(=O)N1CCC[C@H]1C(=O)N1CCC[C@H]1C(=O)N1CCC[C@H]1C(=O)N1CCC[C@H]1C(=O)N1CCC[C@H]1C(=O)N1CCC[C@H]1C(N)=O (Ac-PPPPPPPPPP-NH2)
0%	0%	–	–	–	–	CC(=O)N1CCC[C@H]1C(=O)N1CCC[C@H]1C(N)=O (Ac-Pro-Pro-NH2)
0.4%	18.4%	0.2 ×10⁻⁶ cm/s	–	–	–	CN(C(=O)[C@H](Cc1ccc2ccccc2c1)NC(=O)CCCN)[C@@H](Cc1ccccc1)C(=O)N(C)[C@@H](Cc1ccccc1)C(=O)N(C)[C@@H](Cc1ccccc1)C(N)=O (H-[GABA][2Nal][NMeF][NMeF][NMeF]-NH2)
2.1%	14.5%	1 ×10⁻⁶ cm/s	15 ×10⁻⁶ cm/s	17.8%	50.7%	CN(C(=O)CCC(=O)CN)[C@@H](Cc1ccccc1)C(=O)N(C)[C@@H](Cc1ccccc1)C(=O)N(C)[C@@H](Cc1ccccc1)C(=O)N(C)[C@@H](Cc1ccccc1)C(N)=O (X1-[NMeF][NMeF][NMeF][NMeF]-NH2)
2.4%	23.6%	1.1 ×10⁻⁶ cm/s	3.5 ×10⁻⁶ cm/s	4.1%	83.8%	CN(C(=O)[C@H](Cc1ccc2ccccc2c1)NC(=O)C1CCCNC1)[C@@H](Cc1ccccc1)C(=O)N(C)[C@@H](Cc1ccccc1)C(=O)N(C)[C@@H](Cc1ccccc1)C(N)=O (some centres undefined) (ξNip-[2Nal][NMeF][NMeF][NMeF]-NH2)
–	–	–	16.1 ×10⁻⁶ cm/s	20.6%	67.4%	Cn1c(=O)c2c(ncn2C)n(C)c1=O [CAFFEINE]
0%	5.4%	–	–	–	–	NCCCC(=O)O [GAMMA-AMINOBUTYRIC ACID]

More lines, now with the values behind:

Compound	Activity [1]	Activity [2]	Papp at 200 µM [3]	Papp [4]	Activity [5]	Activity [6]
CC(=O)N1CCC[C@H]1C(=O)N1CCC[C@H]1C(=O)N1CCC[C@H]1C(=O)N1CCC[C@H]1C(=O)N1CCC[C@H]1C(=O)N1CCC[C@H]1C(N)=O (Ac-PPPPPP-NH2)	0%	0%	–	–	–	–
CC(=O)N1CCC[C@H]1C(=O)N1CCC[C@H]1C(=O)N1CCC[C@H]1C(=O)N1CCC[C@H]1C(=O)N1CCC[C@H]1C(=O)N1CCC[C@H]1C(=O)N1CCC[C@H]1C(=O)N1CCC[C@H]1C(N)=O (Ac-PPPPPPPP-NH2)	0%	0%	–	–	–	–
CN(C(=O)CCCN)[C@@H](Cc1ccccc1)C(=O)N(C)[C@@H](Cc1ccccc1)C(=O)N(C)[C@@H](Cc1ccccc1)C(=O)N(C)[C@@H](Cc1ccccc1)C(N)=O (H-[GABA][NMeF][NMeF][NMeF][NMeF]-NH2)	0.8%	< 1%	0.4 ×10⁻⁶ cm/s	–	–	–
CN(C(=O)C1CCCNC1)[C@@H](Cc1ccccc1)C(=O)N(C)[C@@H](Cc1ccccc1)C(=O)N(C)[C@@H](Cc1ccccc1)C(=O)N(C)[C@@H](Cc1ccccc1)C(N)=O (some centres undefined) (ξNip-[NMeF][NMeF][NMeF][NMeF]-NH2)	2.8%	4.6%	1.4 ×10⁻⁶ cm/s	6.6 ×10⁻⁶ cm/s	7.9%	74%
NCC(=O)CCC(=O)O [AMINOLEVULINIC ACID]	0%	23%	–	–	–	–
NC(=O)N1c2ccccc2C=Cc2ccccc21 [CARBAMAZEPINE]	19.3%	< 1%	11.5 ×10⁻⁶ cm/s	16.5 ×10⁻⁶ cm/s	20%	67.5%
O=C(O)C1CCCNC1 (centres undefined) [NIPECOTIC ACID]	0%	52.6%	–	–	–	–
CC(C)NCC(O)COc1cccc2ccccc12 (centres undefined) [PROPRANOLOL]	13.9%	17.2%	–	16.9 ×10⁻⁶ cm/s	21.2%	63%
